Measured values gathered from unrelated publications.
Protocols differ between the studies behind these lines.
Target: Homeodomain-interacting protein kinase 3 (HIPK3, Homo sapiens, UniProt Q9H422)

O=C1NC(=O)c2cc(Nc3ccc(F)cc3)c(Nc3ccc(F)cc3)cc21  remaining signal (cell-free assay; 0.5 µM): 95.3%
CCCOc1ccc([C@H]2[C@H](C(=O)O)[C@@H](c3ccc4c(c3)OCO4)CN2CC(=O)Nc2c(CC)cccc2CC)cc1  remaining binding (cell-free assay; competition with immobilised ligand; 1 µM): 74%
COc1cc(Nc2cnc(C#N)c(O[C@H](C)CN(C)C)n2)ncc1-c1cnn(C)c1  remaining activity (enzyme activity; inhibitor; radiometric; 10 µM): 111%
COc1cc(/C=C/C(=O)CC(=O)/C=C/c2ccc(O)c(OC)c2)ccc1O  activity vs control (enzyme activity; inhibitor; 1 µM): 88%
COc1ccc2c(O[C@@H]3C[C@H]4C(=O)N[C@]5(C(=O)O)CC5/C=C\CCCCC[C@H](NC(=O)OC5CCCC5)C(=O)N4C3)cc(-c3csc(NC(=O)C(C)C)n3)nc2c1C (stereo partly drawn)  remaining binding (cell-free assay; competition with immobilised ligand; 1 µM): 83%
O=C(O)c1ccc2c(c1)nc(NCCc1cccc(F)c1)c1ccncc12  remaining activity (enzyme activity; inhibitor; radiometric; 1 µM): 8%
CCCS(=O)(=O)Nc1ccc(F)c(C(=O)c2c[nH]c3ncc(-c4ccc(Cl)cc4)cc23)c1F  inhibition (enzyme activity; inhibitor; 1 µM): < 10%
O=C(O)c1ccc2c(c1)nc(NCCc1cccc(F)c1)c1ncncc12  remaining activity (enzyme activity; inhibitor; radiometric; 1 µM): 27%
COc1cc(-c2cc(-c3ccc(N4CCNCC4)cc3)cnc2C)cc(OC)c1OC  inhibition (enzyme activity; inhibitor; 1 µM): 2%
O=C(O)c1ccc2c(c1)nc(Nc1ccccc1Cl)c1ncncc12  remaining activity (enzyme activity; inhibitor; radiometric; 1 µM): 17%
O=C1Nc2ccc(Cl)cc2C1=Cc1cc(Cl)c(O)c(Cl)c1  remaining signal (cell-free assay; 0.5 µM): 91.5%
O=C(NC[C@@H]1[C@H]2CN(C(=O)OCc3cc(C(F)(F)F)cc(C(F)(F)F)c3)C[C@@H]12)c1ccc2[nH]nnc2c1  remaining binding (cell-free assay; competition with immobilised ligand; 1 µM): 89%
O=C(O)c1ccc2c(c1)nc(Nc1cccc(F)c1)c1ncncc12  remaining activity (enzyme activity; inhibitor; radiometric; 1 µM): 5%
Cc1ccc(Nc2nccc(N(C)c3ccc4c(C)n(C)nc4c3)n2)cc1S(N)(=O)=O  inhibition (enzyme activity; inhibitor; 0.3 µM): 24%
COc1cc2nccc(Oc3ccc(NC(=O)c4c5n(n(-c6ccc(F)cc6)c4=O)CCCC5)cc3)c2cc1OC  inhibition (enzyme activity; inhibitor; 0.1 µM): -8%
COc1cc2ncnc(Nc3ccc(Oc4ccccc4)c(C)c3C)c2cc1OC  inhibition (enzyme activity; inhibitor; 1 µM): 1%
CCN(CC)CCNC(=O)c1c(C)[nH]c(/C=C2\C(=O)Nc3ccc(F)cc32)c1C  inhibition (enzyme activity; inhibitor; 0.3 µM): 21%
O=C(O)c1ccc2c(c1)nc(Nc1ccc3ccccc3c1)c1ncncc12  remaining activity (enzyme activity; inhibitor; radiometric; 1 µM): 3%
CNC(=O)c1cc(Oc2ccc(NC(=O)Nc3ccc(Cl)c(C(F)(F)F)c3)cc2)ccn1  remaining signal (cell-free assay; 0.5 µM): 85.7%
CN1CC(Oc2cnc(C#N)cc2-c2ccn3nc(NC(=O)C4CC4)cc3c2)C1  inhibition (enzyme activity; inhibitor; 1 µM): -3%
CCc1ccccc1C(=O)Nc1n[nH]c2c(C)c(F)c(C3C(C#N)=C(C)N(C)C(C)=C3C#N)cc12  remaining binding (cell-free assay; competition with immobilised ligand; 1 µM): 100%
O=C(O)c1ccc2c(c1)nc(Nc1ccccc1)c1ncncc12  remaining activity (enzyme activity; inhibitor; radiometric; 1 µM): 13%
CC(C)CC(=O)N1CCc2nc(-c3ccc(Br)cc3)nc(N(C)Cc3ccccc3)c2C1  remaining binding (cell-free assay; competition with immobilised ligand; 0.1 µM): 100%
COc1cccc(CCNc2nc3cc(C(=O)O)ccc3c3cnccc23)c1  remaining activity (enzyme activity; inhibitor; radiometric; 1 µM): 21%
O=C(NCc1ncc(C(F)(F)F)cc1Cl)c1ccc2c(c1)C1(CCS(=O)(=O)CC1)[C@H](C1CC1)N2S(=O)(=O)c1ccc(F)cc1  remaining binding (cell-free assay; competition with immobilised ligand; 1 µM): 82%
O=C(O)c1ccc2c(c1)nc(Nc1cccc(F)c1)c1ccncc12  remaining activity (enzyme activity; inhibitor; radiometric; 1 µM): 10%
CNC(=O)Nc1ccc2c(c1)[C@@]1(CC2)OC(=O)N(CC(=O)N(Cc2ccc(F)cc2)[C@@H](C)C(F)(F)F)C1=O  remaining binding (cell-free assay; competition with immobilised ligand; 1 µM): 90%
CC/C(=N\NC(=O)NCc1cccc(O)c1)c1ccc(O)c(C)c1O  inhibition (enzyme activity; inhibitor; 0.1 µM): 2.5%
CO[C@H]1CC[C@H](CNc2ccc(S(=O)(=O)NC(=O)c3ccc(N4CCN(CC5=C(c6ccc(Cl)cc6)CC(C)(C)CC5)CC4)cc3Oc3cnc4[nH]ccc4c3)cc2[N+](=O)[O-])CC1  remaining binding (cell-free assay; competition with immobilised ligand; 1 µM): 100%
FC(F)(F)Oc1cccc(-c2cnc3ccc(-c4ccncc4)nn23)c1  activity vs control (enzyme activity; inhibitor; radiometric; 5 µM): 35%
